In brackets after ≈: the same amount, converted by molar mass. Activity calls are given as the source filed them. The rule behind the calls is not given here.
How the values were obtained:
[1] = tested on: Mus musculus; assay: Antiinflammatory activity in CIA-MAB-50-induced BALB/c mouse arthritis model assessed as decrease in LPS-induced paw size at 2 mg/kg, po qd administered on day 3 to 10 post LPS challenge measured on day 10 relative to vehicle-treated control; type: functional, organism-based
How it was run: (§1)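 BALB/c female mice given arthritogenic monoclonal antibody CIA-MAB-50 (2.5 mg) on day 0, then LPS booster (25 μg i.p.) on day 3. Oral gavage once daily on days 3–10; vehicle group received methylcellulose. Paw size measured on days 0, 3, 6, 8 and 10. Study ended on day 10, and day-10 paw size was compared with vehicle.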

[2] = molecular target: Misshapen-like kinase 1 (Homo sapiens) (UniProt Q8N4C8); assay: Inhibition of recombinant human MINK1 at 10 uM relative to control
[3] = Kinetic aqueous solubility of the compound in phosphate buffered saline at pH 7 at 25 degC after 24 hrs by HPLC/DAD method; type: physicochemical; settings: read-out: Kinetic_solubility
[4] = molecular target: T1, Interleukin-1 receptor-associated kinase 4 (Homo sapiens, UniProt Q9NWZ3); assay: biochemical
T1 sequence (Q9NWZ3 whole entry): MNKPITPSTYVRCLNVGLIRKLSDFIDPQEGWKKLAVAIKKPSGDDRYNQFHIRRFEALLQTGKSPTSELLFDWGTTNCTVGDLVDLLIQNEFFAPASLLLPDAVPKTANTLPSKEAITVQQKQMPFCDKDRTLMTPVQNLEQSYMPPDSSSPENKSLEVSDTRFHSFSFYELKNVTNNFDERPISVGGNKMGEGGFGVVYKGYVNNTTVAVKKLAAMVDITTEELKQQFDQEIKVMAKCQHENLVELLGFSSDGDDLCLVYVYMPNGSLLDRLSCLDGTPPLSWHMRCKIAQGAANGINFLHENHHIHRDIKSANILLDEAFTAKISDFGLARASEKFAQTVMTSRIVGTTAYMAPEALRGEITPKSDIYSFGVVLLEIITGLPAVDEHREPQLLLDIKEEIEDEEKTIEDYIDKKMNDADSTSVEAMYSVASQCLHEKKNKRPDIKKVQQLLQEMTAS

[5] = molecular target: T2, Interleukin-1 receptor-associated kinase 4 (Homo sapiens) (UniProt Q9NWZ3); assay: Inhibition of recombinant human IRAK4 at 10 uM relative to control
T2 sequence (whole entry): T1 sequence (Q9NWZ3 whole entry)

[6] = Drug metabolism in rat hepatocytes assessed as monooxidized metabolite formation; type: ADME, cell-based, Hepatocyte
[7] = AUC (0 to 8 hrs) in Sprague-Dawley rat at 10 mg/kg, po administered as cassette dosing; type: ADME, organism-based; parameters: dose 10 mg/kg, time < 8 hr, route oral; settings: in vivo
[8] = tested on: Rattus norvegicus; assay: Antiinflammatory activity in Lewis rat peritonitis model assessed as reduction of TLR2 agonist PAM2CSK4-induced IL-6 production in plasma at 100 mg/kg, po administered 1 hr prior to PAM2CSK4 challenge measured after 3 hrs relative to vehicle-treated control; type: functional
How it was run: (§2)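 Female Lewis rats (n = 9) dosed by oral gavage at 100 mg/kg. One hour later, TLR2 agonist PAM2CSK4 injected intraperitoneally. Plasma collected 3 h after injection for cytokine levels and drug exposure. Cytokines expressed relative to a vehicle-only group.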

[9] = tested on: Rattus norvegicus; assay: Antiinflammatory activity in Lewis rat peritonitis model assessed as reduction of TLR2 agonist PAM2CSK4-induced IL-1beta production in plasma at 100 mg/kg, po administered 1 hr prior to PAM2CSK4 challenge measured after 3 hrs relative to vehicle-treated control; type: functional; parameters: scale not given: the % may be the effect or the level left; how it was run: as §2
[10] = tested on: Rattus norvegicus; assay: Antiinflammatory activity in Lewis rat peritonitis model assessed as reduction of TLR2 agonist PAM2CSK4-induced IFN-gamma production in plasma at 100 mg/kg, po administered 1 hr prior to PAM2CSK4 challenge measured after 3 hrs relative to vehicle-treated control; type: functional; how it was run: as §2
[11] = molecular target: T1, Interleukin-1 receptor-associated kinase 4; assay: Inhibition of IRAK4 in human THP1-XBlue cells assessed as suppression of TLR4 agonist LPS-induced activation of NF-kappaB preincubated for 1 hr followed by LPS challenge measured after 5 hrs by secreted embryonic alkaline phosphatase reporter gene assay; type: cell-based, THP-1
[12] = AUC (0 to 6 hrs) in Sprague-Dawley rat at 10 mg/kg, po administered as cassette dosing; type: ADME, organism-based; parameters: time < 6 hr, dose 10 mg/kg, route oral; settings: in vivo
[13] = tested on: Rattus norvegicus; assay: Antiinflammatory activity in Lewis rat peritonitis model assessed as reduction of TLR2 agonist PAM2CSK4-induced TNF-alpha production in plasma at 100 mg/kg, po administered 1 hr prior to PAM2CSK4 challenge measured after 3 hrs relative to vehicle-treated control; type: functional; parameters: scale not given: the % may be the effect or the level left; how it was run: as §2
[14] = Plasma concentration in PAM2CSK4 challenged Lewis rat peritonitis model at 100 mg/kg, po administered 1 hr prior to PAM2CSK4 challenge measured after 3 hrs; type: ADME, organism-based; how it was run: as §2
[15] = molecular target: BDNF/NT-3 growth factors receptor (Homo sapiens) (UniProt Q16620); assay: Inhibition of recombinant human TRKB at 10 uM relative to control
[16] = tested on: Pgp; assay: Apparent permeability across pig LLC-PK1 cells expressing human or mouse Pgp; type: ADME, cell-based, Sus scrofa
[17] = Oral bioavailability in Sprague-Dawley rat at 10 mg/kg administered as cassette dosing; type: ADME, organism-based; settings: in vivo
[18] = AUC (0 to 24 hrs) in mouse at 5 mg/kg, po; type: ADME, organism-based; parameters: dose 5 mg/kg, time < 24 hr, route oral; settings: in vivo
[19] = tested on: Pgp; assay: Activity at rat Pgp assessed as apparent permeability by cell-based assay; type: ADME; settings: not told
[20] = molecular target: T2, Interleukin-1 receptor-associated kinase 4 (Homo sapiens); settings: 1 uM
[21] = Fraction unbound in rat plasma at 10 uM after 6 hrs by dialysis method; type: ADME, cell-free
[22] = tested on: Mus musculus; assay: Antiinflammatory activity in CIA-MAB-50-induced BALB/c mouse arthritis model assessed as decrease in LPS-induced paw size at 100 mg/kg, po qd administered on day 3 to 10 post LPS challenge measured on day 10 relative to vehicle-treated control; type: functional, organism-based; how it was run: as §1
[23] = tested on: Rattus norvegicus; assay: Antiinflammatory activity in Lewis rat peritonitis model assessed as reduction of TLR2 agonist PAM2CSK4-induced IL-8 production in plasma at 100 mg/kg, po administered 1 hr prior to PAM2CSK4 challenge measured after 3 hrs relative to vehicle-treated control; type: functional; parameters: scale not given: the % may be the effect or the level left; how it was run: as §2
[24] = AUC (0 to 8 hrs) in Sprague-Dawley rat at 2 mg/kg, iv; type: ADME, organism-based; parameters: dose 2 mg/kg, time < 8 hr, route intravenous; settings: in vivo

Sequence of BDNF/NT-3 growth factors receptor (Homo sapiens) (Q16620 32-822 limits assumed): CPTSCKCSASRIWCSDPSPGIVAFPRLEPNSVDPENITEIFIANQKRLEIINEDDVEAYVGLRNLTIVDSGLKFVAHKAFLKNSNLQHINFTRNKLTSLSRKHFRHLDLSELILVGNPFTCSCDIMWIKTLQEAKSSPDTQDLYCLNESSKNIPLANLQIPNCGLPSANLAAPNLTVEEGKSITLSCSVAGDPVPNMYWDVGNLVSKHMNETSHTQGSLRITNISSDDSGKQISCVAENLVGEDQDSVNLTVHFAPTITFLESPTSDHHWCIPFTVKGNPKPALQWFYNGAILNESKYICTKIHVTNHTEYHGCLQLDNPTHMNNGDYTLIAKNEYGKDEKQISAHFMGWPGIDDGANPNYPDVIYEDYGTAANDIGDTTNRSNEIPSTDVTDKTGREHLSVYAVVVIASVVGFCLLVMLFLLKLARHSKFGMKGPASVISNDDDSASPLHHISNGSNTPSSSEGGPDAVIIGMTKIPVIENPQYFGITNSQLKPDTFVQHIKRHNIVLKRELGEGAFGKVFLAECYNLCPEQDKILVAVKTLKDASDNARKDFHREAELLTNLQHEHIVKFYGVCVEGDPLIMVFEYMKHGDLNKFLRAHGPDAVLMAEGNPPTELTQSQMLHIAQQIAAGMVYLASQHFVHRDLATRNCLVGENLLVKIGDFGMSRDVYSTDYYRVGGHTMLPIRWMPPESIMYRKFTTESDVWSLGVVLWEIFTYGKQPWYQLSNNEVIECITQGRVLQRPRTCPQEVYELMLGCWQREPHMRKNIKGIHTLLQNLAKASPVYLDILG
Sequence of Misshapen-like kinase 1 (Homo sapiens) (Q8N4C8 whole entry, looked up): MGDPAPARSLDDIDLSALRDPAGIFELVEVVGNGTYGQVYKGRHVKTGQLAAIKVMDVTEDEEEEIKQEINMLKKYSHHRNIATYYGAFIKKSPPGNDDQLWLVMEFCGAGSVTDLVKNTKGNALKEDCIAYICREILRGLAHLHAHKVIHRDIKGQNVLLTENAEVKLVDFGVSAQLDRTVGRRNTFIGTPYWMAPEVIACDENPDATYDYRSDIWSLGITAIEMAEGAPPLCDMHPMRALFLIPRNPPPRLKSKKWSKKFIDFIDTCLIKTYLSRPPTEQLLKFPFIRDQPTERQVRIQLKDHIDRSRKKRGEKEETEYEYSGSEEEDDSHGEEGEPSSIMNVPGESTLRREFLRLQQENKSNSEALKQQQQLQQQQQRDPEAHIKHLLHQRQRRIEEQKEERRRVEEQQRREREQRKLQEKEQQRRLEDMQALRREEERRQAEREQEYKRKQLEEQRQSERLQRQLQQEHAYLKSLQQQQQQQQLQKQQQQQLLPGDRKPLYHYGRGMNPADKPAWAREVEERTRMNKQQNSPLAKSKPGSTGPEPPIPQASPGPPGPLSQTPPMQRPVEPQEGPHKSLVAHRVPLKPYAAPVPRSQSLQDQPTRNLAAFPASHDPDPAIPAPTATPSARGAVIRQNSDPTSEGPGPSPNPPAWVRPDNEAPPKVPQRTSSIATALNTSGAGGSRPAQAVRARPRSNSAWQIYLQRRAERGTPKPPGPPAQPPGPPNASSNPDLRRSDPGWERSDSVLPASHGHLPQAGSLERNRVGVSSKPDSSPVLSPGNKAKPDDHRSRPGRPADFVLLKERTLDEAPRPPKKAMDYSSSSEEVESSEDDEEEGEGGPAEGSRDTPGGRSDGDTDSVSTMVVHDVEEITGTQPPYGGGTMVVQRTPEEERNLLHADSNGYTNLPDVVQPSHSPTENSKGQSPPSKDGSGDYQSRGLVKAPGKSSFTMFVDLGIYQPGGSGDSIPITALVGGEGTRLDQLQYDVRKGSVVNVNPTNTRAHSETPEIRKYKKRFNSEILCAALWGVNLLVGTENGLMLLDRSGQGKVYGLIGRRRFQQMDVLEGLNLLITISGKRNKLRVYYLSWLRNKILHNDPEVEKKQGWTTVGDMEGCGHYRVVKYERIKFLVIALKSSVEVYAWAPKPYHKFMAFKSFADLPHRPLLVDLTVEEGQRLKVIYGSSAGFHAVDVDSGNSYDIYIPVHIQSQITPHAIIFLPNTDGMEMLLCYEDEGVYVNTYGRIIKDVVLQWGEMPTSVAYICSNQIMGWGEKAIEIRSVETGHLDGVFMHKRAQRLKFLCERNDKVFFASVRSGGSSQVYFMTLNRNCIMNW

SMILES	solubility kinetic at 24 h [3]	IC50 [4]	AUC(0-t) at 6 h [12]	further results
C[C@@H]1C[C@H]2[C@@H]3CCC4=CC(=O)C=C[C@]4(C)[C@@]3(F)[C@@H](O)C[C@]2(C)[C@@]1(O)C(=O)CO	–	–	–	Activity [1]: Active
COc1ccc(-c2cc(NC(=O)c3cnn4cccnc34)n(-c3ccc(C)cc3)n2)cc1	< 2 µM	170 nM	–	inhibition [2]: > 80%; inhibition [5]: > 80%
Cc1cccc(-n2nc(C3CCN(S(C)(=O)=O)CC3)cc2NC(=O)c2cnn3cccnc23)c1	–	2100 nM	–	–
COc1ccc(-c2cc(NC(=O)c3cnn4cccnc34)n(-c3ccc(C)cc3)n2)cc1OC	< 2 µM	44 nM	–	Drug metabolism [6]: metabolite_detected
CC(C)N1CCC(c2cc(NC(=O)c3cnn4cccnc34)n(-c3ccc(C4CC4)cc3F)n2)CC1	–	13 nM	–	AUC(0-t) at 8 h [7]: 1.11 µM·h
Cc1ccc(-n2nc(-c3ccccc3)cc2NC(=O)c2cnn3cccnc23)cc1	< 3 µM	690 nM	–	–
Cc1ccc(-n2nc(C3CCN(S(C)(=O)=O)CC3)cc2NC(=O)c2cnn3cccnc23)cc1	< 2 µM	67 nM	19.3 µM·h	Activity [8]: inactive; Activity [9]: 28%; Activity [10]: inactive; IC50 [11]: 2400 nM; Activity [13]: 21%; concentration at 3 h [14]: 2660 nM; inhibition [15]: > 80%; Papp [16]: 31 ×10⁻⁶ cm/s; inhibition [5]: > 80%
Cc1ccc(-n2nc(C3CCOCC3)cc2NC(=O)c2cnn3cccnc23)cc1	24 µM (≈ 9.66 µg/mL)	410 nM	0.45 µM·h	–
Cc1ccc(-n2nc(-c3ccncc3)cc2NC(=O)c2cnn3cccnc23)cc1	< 2 µM	61 nM	–	–
COc1cc(-c2cc(NC(=O)c3cnn4cccnc34)n(-c3ccc(C)cc3)n2)ccn1	< 2 µM	390 nM	1.39 µM·h	–
Cc1ccc(-n2nc(C3CCN(S(C)(=O)=O)CC3)cc2NC(=O)c2cnn3cccnc23)c(F)c1	–	40 nM	11.8 µM·h	–
Cc1ccc(-n2nc(C3CCN(C)CC3)cc2NC(=O)c2cnn3cccnc23)cc1	165 µM (≈ 68.6 µg/mL)	150 nM	–	–
CC(=O)N1CCC(c2cc(NC(=O)c3cnn4cccnc34)n(-c3ccc(C)cc3)n2)CC1	163 µM (≈ 72.3 µg/mL)	180 nM	0.71 µM·h	–
CS(=O)(=O)N1CCC(c2cc(NC(=O)c3cnn4cccnc34)n(-c3ccccc3)n2)CC1	–	280 nM	–	–
Cc1ccc(-n2nc(N3CCN(C)CC3)cc2NC(=O)c2cnn3cccnc23)nc1	–	5 nM	–	bioavailability [17]: 28%; AUC(0-t) at 24 h [18]: 2.3 µM·h; Activity [8]: 85%; Activity [9]: 28%; Activity [10]: 30%; Papp [19]: 32 ×10⁻⁶ cm/s; IC50 [11]: 83 nM; Activity [13]: 32%; inhibition [20]: > 80%; fraction unbound at 6 h, 10 µM [21]: 0.21; AUC(0-t) at 8 h [7]: 1.7 µM·h; Activity [22]: Active; Activity [23]: 34%; AUC(0-t) at 8 h [24]: 1.29 µM·h
Cc1ccc(-n2nc(N3CCN(S(C)(=O)=O)CC3)cc2NC(=O)c2cnn3cccnc23)nc1	–	2 nM	–	AUC(0-t) at 8 h [7]: 8.9 µM·h
Cc1ccc(-n2nc(C3CC3)cc2NC(=O)c2cnn3cccnc23)cc1	99 µM (≈ 35.5 µg/mL)	370 nM	2.37 µM·h	–
Cc1ccc(-n2nc(C3CCN(S(C)(=O)=O)CC3)cc2NC(=O)c2cnn3cccnc23)nc1	–	27 nM	–	AUC(0-t) at 8 h [7]: 0.045 µM·h; inhibition [5]: > 80%
Cc1ccc(-n2nc(C3CCN(C(C)C)CC3)cc2NC(=O)c2cnn3cccnc23)cc1	170 µM (≈ 75.4 µg/mL)	47 nM	0.28 µM·h	–
COc1ccc(-n2nc(C3CCN(S(C)(=O)=O)CC3)cc2NC(=O)c2cnn3cccnc23)cc1	–	71 nM	0.43 µM·h	–
Cc1ccc(-n2nc(C3CCN(C(N)=O)CC3)cc2NC(=O)c2cnn3cccnc23)cc1	–	220 nM	–	–
Cc1cnc(-n2nc(C3CCN(S(C)(=O)=O)CC3)cc2NC(=O)c2cnn3cccnc23)nc1	–	180 nM	–	–
CS(=O)(=O)N1CCC(c2cc(NC(=O)c3cnn4cccnc34)n(-c3ccc(C4CC4)cc3F)n2)CC1	–	85 nM	–	–
CS(=O)(=O)N1CCC(c2cc(NC(=O)c3cnn4cccnc34)n(-c3ccc(C4CC4)cn3)n2)CC1	–	20 nM	–	AUC(0-t) at 8 h [7]: 1.9 µM·h
Cc1ccc(-n2nc(-c3cccnc3)cc2NC(=O)c2cnn3cccnc23)cc1	< 2 µM	99 nM	0.44 µM·h	–
CS(=O)(=O)N1CCC(c2cc(NC(=O)c3cnn4cccnc34)n(-c3ccc(C4CC4)cc3)n2)CC1	–	59 nM	5.26 µM·h	–
Cc1ccc(-n2nc(C3CCNCC3)cc2NC(=O)c2cnn3cccnc23)cc1	172 µM (≈ 69.1 µg/mL)	80 nM	–	–
Cc1ccc(-n2nc(C3CCN(C(C)C)CC3)cc2NC(=O)c2cnn3cccnc23)nc1	–	7 nM	–	–
Cc1ccc(-n2nc(C3CCCCC3)cc2NC(=O)c2cnn3cccnc23)cc1	< 2 µM	2400 nM	–	–
COc1ccc(-c2cc(NC(=O)c3cnn4cccnc34)n(-c3ccc(C)cc3)n2)cn1	3 µM (≈ 1.28 µg/mL)	310 nM	–	–

Source: ChEMBL document CHEMBL3585289, “Potent and Selective Amidopyrazole Inhibitors of IRAK4 That Are Efficacious in a Rodent Model of Inflammation” (ACS Med Chem Lett, 2015)
